In PMC5292677 (Leukemia, 2016):

Test system: patients with myelofibrosis
Test: Phase I safety: drug-related adverse events, DLTs, tolerability
Type: in vivo, human
Method in brief: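 Design was 3+3 dose escalation of oral test compound QD (75–400 mg) or BID (100–400 mg) in 28-day cycles. AEs were graded by CTCAE v4.0 with causality, alongside labs, ECGs, vital signs and physical exams. A DLT was grade 4 cytopenia, other grade 3/4 hematologic toxicity, or grade 3/4 non-hematologic toxicity, excluding manageable GI events. The population was all patients dosed ≥1 time.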

In the case of C[C@H](Nc1cc(-c2cnn(C)c2)cc(Nc2cnccn2)n1)c1ccc(F)cc1 [NS-018], the “Drug-related anemia, all grades” value (75 mg QD (n=3)) is reported as 0 n (%), the “Drug-related diarrhea, all grade” value (75 mg QD (n=3)) is reported as 0 n (%) and the “Drug-related dizziness, all grade” value (75 mg QD (n=3)) is reported as 0 n (%). The “Drug-related esophageal reflux, all grade” value (75 mg QD (n=3)) was 0 n (%), the “Drug-related headache, all grade” value (75 mg QD (n=3)) was 0 n (%) and the “Drug-related nausea, all grade” value (75 mg QD (n=3)) was 0 n (%). The “Drug-related paresthesia, all grade” value (75 mg QD (n=3)) was 0 n (%), the “Drug-related thrombocytopenia, Grade 1/2” value (75 mg QD (n=3)) was 0 n (%) and the “Drug-related thrombocytopenia, Grade 3” value (75 mg QD (n=3)) was 0 n (%). For the same molecule, the “Drug-related thrombocytopenia, Grade 4” value (75 mg QD (n=3)) was 1 (33) n (%), the “Drug-related thrombocytopenia, all grades” value (75 mg QD (n=3)) was 1 (33) n (%) and the “Drug-related vomiting, all grade” value (75 mg QD (n=3)) was 0 n (%). The “Drug-related weight increased, all grade” value (75 mg QD (n=3)) was 0 n (%), the “Drug-related anemia, all grades” value (100 mg BID (n=5)) was 0 n (%) and the “Drug-related diarrhea, all grade” value (100 mg BID (n=5)) was 0 n (%). For the same molecule, the “Drug-related dizziness, all grade” value (100 mg BID (n=5)) was 0 n (%), the “Drug-related esophageal reflux, all grade” value (100 mg BID (n=5)) was 0 n (%) and the “Drug-related headache, all grade” value (100 mg BID (n=5)) was 0 n (%). The “Drug-related nausea, all grade” value (100 mg BID (n=5)) was 0 n (%), the “Drug-related paresthesia, all grade” value (100 mg BID (n=5)) was 0 n (%) and the “Drug-related thrombocytopenia, Grade 1/2” value (100 mg BID (n=5)) was 0 n (%). The “Drug-related thrombocytopenia, Grade 3” value (100 mg BID (n=5)) was 1 (20) n (%), the “Drug-related thrombocytopenia, Grade 4” value (100 mg BID (n=5)) was 0 n (%) and the “Drug-related thrombocytopenia, all grades” value (100 mg BID (n=5)) was 1 (20) n (%). The “Drug-related vomiting, all grade” value (100 mg BID (n=5)) was 0 n (%), the “Drug-related weight increased, all grade” value (100 mg BID (n=5)) was 0 n (%) and the “Drug-related anemia, all grades” value (125 mg QD (n=4)) was 0 n (%). The “Drug-related diarrhea, all grade” value (125 mg QD (n=4)) was 0 n (%), the “Drug-related dizziness, all grade” value (125 mg QD (n=4)) was 0 n (%) and the “Drug-related esophageal reflux, all grade” value (125 mg QD (n=4)) was 0 n (%). The “Drug-related headache, all grade” value (125 mg QD (n=4)) was 0 n (%), the “Drug-related nausea, all grade” value (125 mg QD (n=4)) was 0 n (%) and the “Drug-related paresthesia, all grade” value (125 mg QD (n=4)) was 0 n (%). The “Drug-related thrombocytopenia, all grades” value (125 mg QD (n=4)) was 0 n (%), the “Drug-related vomiting, all grade” value (125 mg QD (n=4)) was 0 n (%) and the “Drug-related weight increased, all grade” value (125 mg QD (n=4)) was 0 n (%). The “Drug-related anemia, all grades” value (200 mg BID (n=12)) was 0 n (%), the “Drug-related diarrhea, all grade” value (200 mg BID (n=12)) was 2 (17) n (%) and the “Drug-related diarrhea, grade 3 or 4” value (200 mg BID (n=12)) was 0 n (%). For the same molecule, the “Drug-related dizziness, all grade” value (200 mg BID (n=12)) was 1 (8) n (%), the “Drug-related dizziness, grade 3 or 4” value (200 mg BID (n=12)) was 0 n (%) and the “Drug-related esophageal reflux, all grade” value (200 mg BID (n=12)) was 0 n (%). The “Drug-related headache, all grade” value (200 mg BID (n=12)) was 0 n (%), the “Drug-related nausea, all grade” value (200 mg BID (n=12)) was 1 (8) n (%) and the “Drug-related nausea, grade 3 or 4” value (200 mg BID (n=12)) was 0 n (%). For the same molecule, the “Drug-related paresthesia, all grade” value (200 mg BID (n=12)) was 0 n (%), the “Drug-related thrombocytopenia, Grade 1/2” value (200 mg BID (n=12)) was 1 (8) n (%) and the “Drug-related thrombocytopenia, all grades” value (200 mg BID (n=12)) was 1 (8) n (%). For the same molecule, the “Drug-related vomiting, all grade” value (200 mg BID (n=12)) was 0 n (%), the “Drug-related weight increased, all grade” value (200 mg BID (n=12)) was 0 n (%) and the “Drug-related anemia, Grade 1/2” value (200 mg QD (n=9)) was 1 (11) n (%). For the same molecule, the “Drug-related anemia, all grades” value (200 mg QD (n=9)) was 1 (11) n (%), the “Drug-related diarrhea, all grade” value (200 mg QD (n=9)) was 2 (22) n (%) and the “Drug-related diarrhea, grade 3 or 4” value (200 mg QD (n=9)) was 0 n (%). The “Drug-related dizziness, all grade” value (200 mg QD (n=9)) was 0 n (%), the “Drug-related esophageal reflux, all grade” value (200 mg QD (n=9)) was 0 n (%) and the “Drug-related headache, all grade” value (200 mg QD (n=9)) was 0 n (%). For the same molecule, the “Drug-related nausea, all grade” value (200 mg QD (n=9)) was 1 (11) n (%), the “Drug-related nausea, grade 3 or 4” value (200 mg QD (n=9)) was 0 n (%) and the “Drug-related paresthesia, all grade” value (200 mg QD (n=9)) was 0 n (%). The “Drug-related thrombocytopenia, all grades” value (200 mg QD (n=9)) was 0 n (%), the “Drug-related vomiting, all grade” value (200 mg QD (n=9)) was 2 (22) n (%) and the “Drug-related vomiting, grade 3 or 4” value (200 mg QD (n=9)) was 0 n (%). For the same molecule, the “Drug-related weight increased, all grade” value (200 mg QD (n=9)) was 2 (22) n (%), the “Drug-related weight increased, grade 3 or 4” value (200 mg QD (n=9)) was 0 n (%) and the “Drug-related anemia, Grade 1/2” value (250 mg BID (n=8)) was 1 (13) n (%). The “Drug-related anemia, Grade 3” value (250 mg BID (n=8)) was 0 n (%), the “Drug-related anemia, Grade 4” value (250 mg BID (n=8)) was 0 n (%) and the “Drug-related anemia, all grades” value (250 mg BID (n=8)) was 1 (13) n (%). For the same molecule, the “Drug-related diarrhea, all grade” value (250 mg BID (n=8)) was 0 n (%), the “Drug-related dizziness, all grade” value (250 mg BID (n=8)) was 1 (13)/1 (13) n (%) and the “Drug-related dizziness, grade 3 or 4” value (250 mg BID (n=8)) was 1 (13)/1 (13) n (%). The “Drug-related esophageal reflux, all grade” value (250 mg BID (n=8)) was 1 (13) n (%), the “Drug-related esophageal reflux, grade 3 or 4” value (250 mg BID (n=8)) was 0 n (%) and the “Drug-related headache, all grade” value (250 mg BID (n=8)) was 0 n (%). The “Drug-related nausea, all grade” value (250 mg BID (n=8)) was 2 (25) n (%), the “Drug-related nausea, grade 3 or 4” value (250 mg BID (n=8)) was 1 (13) n (%) and the “Drug-related paresthesia, all grade” value (250 mg BID (n=8)) was 0 n (%). The “Drug-related thrombocytopenia, Grade 1/2” value (250 mg BID (n=8)) was 2 (25) n (%), the “Drug-related thrombocytopenia, Grade 3” value (250 mg BID (n=8)) was 0 n (%) and the “Drug-related thrombocytopenia, Grade 4” value (250 mg BID (n=8)) was 1 (13) n (%). The “Drug-related thrombocytopenia, all grades” value (250 mg BID (n=8)) was 3 (38) n (%), the “Drug-related vomiting, all grade” value (250 mg BID (n=8)) was 0 n (%) and the “Drug-related weight increased, all grade” value (250 mg BID (n=8)) was 0 n (%). For the same molecule, the “DLT: grade 3 QT prolongation” value (250 mg BID cohort) was 1 patient, the “Patients who discontinued owing to AEs (beyond DLT)” value (300 mg BID) was 3 patients and the “Rate of discontinuations owing to AEs” value (300 mg BID) was 38%. The “Drug-related anemia, Grade 1/2” value (300 mg BID (n=12)) was 1 (8) n (%), the “Drug-related anemia, Grade 3” value (300 mg BID (n=12)) was 2 (17) n (%) and the “Drug-related anemia, Grade 4” value (300 mg BID (n=12)) was 0 n (%). For the same molecule, the “Drug-related anemia, all grades” value (300 mg BID (n=12)) was 3 (25) n (%), the “Drug-related diarrhea, all grade” value (300 mg BID (n=12)) was 1 (8) n (%) and the “Drug-related diarrhea, grade 3 or 4” value (300 mg BID (n=12)) was 0 n (%). The “Drug-related dizziness, all grade” value (300 mg BID (n=12)) was 3 (25) n (%), the “Drug-related dizziness, grade 3 or 4” value (300 mg BID (n=12)) was 0 n (%) and the “Drug-related esophageal reflux, all grade” value (300 mg BID (n=12)) was 1 (8) n (%). For the same molecule, the “Drug-related esophageal reflux, grade 3 or 4” value (300 mg BID (n=12)) was 0 n (%), the “Drug-related headache, all grade” value (300 mg BID (n=12)) was 0 n (%) and the “Drug-related nausea, all grade” value (300 mg BID (n=12)) was 4 (33) n (%). The “Drug-related nausea, grade 3 or 4” value (300 mg BID (n=12)) was 0 n (%), the “Drug-related paresthesia, all grade” value (300 mg BID (n=12)) was 2 (17) n (%) and the “Drug-related paresthesia, grade 3 or 4” value (300 mg BID (n=12)) was 1 (8) n (%). The “Drug-related thrombocytopenia, Grade 1/2” value (300 mg BID (n=12)) was 3 (25) n (%), the “Drug-related thrombocytopenia, Grade 3” value (300 mg BID (n=12)) was 1 (8) n (%) and the “Drug-related thrombocytopenia, Grade 4” value (300 mg BID (n=12)) was 0 n (%). For the same molecule, the “Drug-related thrombocytopenia, all grades” value (300 mg BID (n=12)) was 4 (33) n (%), the “Drug-related vomiting, all grade” value (300 mg BID (n=12)) was 0 n (%) and the “Drug-related weight increased, all grade” value (300 mg BID (n=12)) was 1 (8) n (%). The “Drug-related weight increased, grade 3 or 4” value (300 mg BID (n=12)) was 0 n (%).
